Measured values published in ChEMBL document CHEMBL1126566, “Studies on analogues of classical antifolates bearing the naphthoyl group in place of benzoyl in the side chain” (J Med Chem, 1993).
Where a chain is given by its changes, count along the chain named. pIC50, pKi: −log10 of the molar value.

Tests used:
[1] = Ratio of Vmax and Km against CCRF-CEM Folyl-polyglutamate synthetase; type: ADME; conditions: human
Outline: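 Substrate assay with CCRF-CEM FPGS. Analogue replaced aminopterin at 0–100 μM (0–200 μM for one analogue). Buffer held 5 mM ATP, 10 mM MgCl₂, 4 mM L-[³H]Glu, pH 8.4, 37 °C. Ligated glutamate was separated on DEAE-cellulose. Assays were run in duplicate or triplicate within linear enzyme and time ranges, and each experiment was repeated. Vmax (relative to aminopterin) and Km give V/K.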

L1210 [2] = assay: Tested for the ability to inhibit growth in vitro against L1210; type: functional, cell-based; conditions: Mus musculus
Mus musculus [3] = assay: Antitumor activity against E0771 mammary adenocarcinoma in mice at 150 mg/kg(5 days) was determined and […] at day 14 was reported; type: functional
Mus musculus [4] = assay: Antitumor activity against E0771 mammary adenocarcinoma in mice at 100 mg/kg(5 days) was determined and tumor volume at day 10 was reported; type: functional
Outline: (§1)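 Mice bearing implanted E0771 mammary adenocarcinoma, five per test group. Dosing was daily for 5 days, starting on day 3 after implantation. Tumor volume (mm³) was calculated as 4/3πr³ and is also expressed as treated/control (%).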

Dihydrofolate reductase [5] = target: T1, Dihydrofolate reductase (Rattus norvegicus, UniProt Q920D2); assay: Tested for inhibition against rat liver DHFR (dihydrofolate reductase)
T1 sequence (Q920D2 whole entry): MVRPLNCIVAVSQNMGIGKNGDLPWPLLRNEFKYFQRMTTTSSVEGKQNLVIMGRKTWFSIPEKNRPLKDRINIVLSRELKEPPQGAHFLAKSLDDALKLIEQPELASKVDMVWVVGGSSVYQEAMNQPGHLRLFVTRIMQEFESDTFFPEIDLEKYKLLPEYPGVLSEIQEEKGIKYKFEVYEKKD

Mus musculus [6] = assay: Antitumor activity against E0771 mammary adenocarcinoma in mice at 100 mg/kg(5 days) was determined and tumor volume at day 14 was reported; type: functional; outline: as §1
Mus musculus [7] = assay: Antitumor activity against E0771 mammary adenocarcinoma in mice at 100 mg/kg(5 days) was determined and tumor volume at day 7 was reported; type: functional; outline: as §1
Mus musculus [8] = assay: Antitumor activity against E0771 mammary adenocarcinoma in mice at 150 mg/kg(5 days) was determined and tumor volume at day 14 was reported; type: functional; outline: as §1
CCRF-CEM = assay: (§2) Percent inhibition of Folyl-polyglutamate synthase from CCRF-CEM cells; type: cell-based; design: concentration or dose not given beside the values; conditions: Homo sapiens, dose or concentration not given here
Outline: (§3)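 FPGS was partially purified from CCRF-CEM cells by (NH₄)₂SO₄ fractionation and gel sieving, with no detectable γ-glutamyl hydrolase. Product was separated on DEAE-cellulose. Percent inhibition is reported.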

Mus musculus [9] = assay: Antitumor activity against E0771 mammary adenocarcinoma in mice at 150 mg/kg(5 days) was determined and tumor volume at day 7 was reported; type: functional; outline: as §1
Mus musculus [10] = assay: Antitumor activity against E0771 mammary adenocarcinoma in mice at 150 mg/kg(5 days) was determined and […] at day 10 was reported; type: functional
Dihydrofolate reductase [11] = target: T2, Dihydrofolate reductase (Mus musculus, UniProt P00375); assay: Inhibitory activity of Dihydrofolate reductase in L1210 cells; type: cell-based
T2 sequence (P00375 whole entry): T1 sequence (Q920D2 whole entry) with L27P, Q85R, K99R, V115I, E155G, I170V

HL-60 = assay: Tested for the ability to inhibit growth in vitro against HL60; type: functional, cell-based; conditions: Homo sapiens
[12] = Activity relative to saturating aminopterine at 100 uM against CCRF-CEM Folyl-polyglutamate synthetase; type: ADME; conditions: human
Outline: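 FPGS from CCRF-CEM cells: freeze-thawed lysates fractionated by (NH₄)₂SO₄ (0–40% saturation pellet) and gel sieving, stored at –90 °C in 20% glycerol, free of detectable γ-glutamyl hydrolase. Product was separated on DEAE-cellulose minicolumns. Run in duplicate or triplicate, and each experiment was repeated at least once.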

Mus musculus [13] = assay: Antitumor activity against E0771 mammary adenocarcinoma in mice at 150 mg/kg(5 days) was determined and tumor volume at day 10 was reported; type: functional; outline: as §1
CCRF S-180 = assay: Tested for the ability to inhibit growth in vitro against S180; type: functional, cell-based; conditions: Mus musculus
L1210 [14] = assay: Tested for transport into L1210 cells measured as cell influx; type: functional, cell-based, Mus musculus
Mus musculus [15] = assay: Antitumor activity against E0771 mammary adenocarcinoma in mice at 100 mg/kg(5 days) was determined and […] at day 10 was reported; type: functional
Mus musculus [16] = assay: Antitumor activity against E0771 mammary adenocarcinoma in mice at 150 mg/kg(5 days) was determined and […] at day 7 was reported; type: functional
Dihydrofolate reductase [17] = target: T3, Dihydrofolate reductase (Pneumocystis carinii, UniProt P16184); assay: Tested for inhibition against Pneumocystis carinii DHFR (dihydrofolate reductase)
T3 sequence (P16184 whole entry): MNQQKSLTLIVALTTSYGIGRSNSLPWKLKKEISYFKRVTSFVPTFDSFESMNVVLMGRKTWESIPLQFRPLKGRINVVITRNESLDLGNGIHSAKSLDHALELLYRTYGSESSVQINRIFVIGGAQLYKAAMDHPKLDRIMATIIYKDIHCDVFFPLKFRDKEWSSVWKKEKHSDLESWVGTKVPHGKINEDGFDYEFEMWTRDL

Mus musculus [18] = assay: Antitumor activity against E0771 mammary adenocarcinoma in mice at 100 mg/kg(5 days) was determined and […] at day 7 was reported; type: functional
Mus musculus [19] = assay: Antitumor activity against E0771 mammary adenocarcinoma in mice at 100 mg/kg(5 days) was determined and […] at day 14 was reported; type: functional
[20] = target: T4, Folylpolyglutamate synthase, mitochondrial (Mus musculus) (UniProt P48760); assay: Specific activity of L1210 Folyl-polyglutamate synthase
T4 sequence (whole entry): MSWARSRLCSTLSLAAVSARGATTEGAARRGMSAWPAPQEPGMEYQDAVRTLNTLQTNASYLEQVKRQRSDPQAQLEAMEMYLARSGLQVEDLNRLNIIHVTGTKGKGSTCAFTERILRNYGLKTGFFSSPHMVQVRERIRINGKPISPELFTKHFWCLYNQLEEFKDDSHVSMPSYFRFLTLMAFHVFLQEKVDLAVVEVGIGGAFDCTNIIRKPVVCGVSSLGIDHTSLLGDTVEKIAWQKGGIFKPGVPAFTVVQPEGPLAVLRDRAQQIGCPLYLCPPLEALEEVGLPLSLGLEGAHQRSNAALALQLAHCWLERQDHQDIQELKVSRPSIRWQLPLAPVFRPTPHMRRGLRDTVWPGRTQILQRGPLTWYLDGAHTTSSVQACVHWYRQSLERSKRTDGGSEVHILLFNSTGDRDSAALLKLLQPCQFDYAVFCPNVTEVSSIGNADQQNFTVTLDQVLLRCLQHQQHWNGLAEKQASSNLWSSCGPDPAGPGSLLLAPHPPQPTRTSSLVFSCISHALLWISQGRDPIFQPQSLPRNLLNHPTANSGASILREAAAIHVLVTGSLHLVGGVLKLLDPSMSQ
Outline: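 FPGS from L1210 cells was assayed by [³H]glutamate ligation, like the human enzyme assay. Each folate substrate was at 100 μM, and only specific activity was measured.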

[21] = as §2; type: cell-based, Homo sapiens; outline: as §3
Mus musculus [22] = assay: Antitumor activity against E0771 mammary adenocarcinoma in mice at 6 mg/kg(5 days) was determined and […] at day 14 was reported; toxic indicates 4 toxic deaths; type: organism-based; design: dose 6 mg/kg; conditions: in vivo, 120 h
Outline: (§4)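 E0771 mammary adenocarcinoma implanted in mice, five mice per group. Treatment was given daily for 5 days, starting day 3 after implantation. Tumor volume was calculated as 4/3πr³ and averaged on days 7, 10 and 14. T/C (%) is the treated/control tumor volume. Toxic deaths were recorded.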

Mus musculus [23] = assay: Antitumor activity against E0771 mammary adenocarcinoma in mice at 3 mg/kg(5 days) was determined and tumor volume at day 10 was reported; type: functional; outline: as §1
Mus musculus [24] = assay: Antitumor activity against E0771 mammary adenocarcinoma in mice at 6 mg/kg(5 days) was determined and tumor volume at day 7 was reported; type: functional; outline: as §1
Mus musculus [25] = assay: Antitumor activity against E0771 mammary adenocarcinoma in mice at 6 mg/kg(5 days) was determined and […] at day 10 was reported; type: functional; outline: as §4
Mus musculus [26] = assay: Antitumor activity against E0771 mammary adenocarcinoma in mice at 6 mg/kg(5 days) was determined and tumor volume at day 10 was reported; type: functional; outline: as §1
Mus musculus [27] = assay: Antitumor activity against E0771 mammary adenocarcinoma in mice at 6 mg/kg(5 days) was determined and […] at day 7 was reported; type: functional; outline: as §4
Mus musculus [28] = assay: Antitumor activity against E0771 mammary adenocarcinoma in mice at 3 mg/kg(5 days) was determined and […] at day 7 was reported; type: functional; outline: as §4
Mus musculus [29] = assay: Antitumor activity against E0771 mammary adenocarcinoma in mice at 3 mg/kg(5 days) was determined and […] at day 10 was reported; type: functional; outline: as §4
Mus musculus [30] = assay: Antitumor activity against E0771 mammary adenocarcinoma in mice at 3 mg/kg(5 days) was determined and tumor volume at day 14 was reported; type: functional; outline: as §1
Mus musculus [31] = assay: Antitumor activity against E0771 mammary adenocarcinoma in mice at 3 mg/kg(5 days) was determined and tumor volume at day 7 was reported; type: functional; outline: as §1
Mus musculus [32] = assay: Antitumor activity against E0771 mammary adenocarcinoma in mice at 6 mg/kg(5 days) was determined and tumor volume at day 14 was reported; toxic indicates 4 toxic deaths; type: organism-based; design: dose 6 mg/kg; conditions: in vivo, 120 h; outline: as §4
Mus musculus [33] = assay: Antitumor activity against E0771 mammary adenocarcinoma in mice at 3 mg/kg(5 days) was determined and […] at day 14 was reported; type: functional; outline: as §4

Compound: CN(Cc1cnc2nc(N)nc(N)c2n1)c1ccc(C(=O)NC(CCC(=O)O)C(=O)O)c2ccccc12 (stereo unspecified)
- V/K [1]: 0.0033
- pIC50 (L1210 [2]): 8.05
- T/C (Mus musculus [3]): 28%
- Tumor volume (Mus musculus [4]): 268 mm**3
- pIC50 (Dihydrofolate reductase [5]): 11.60
- Tumor volume (Mus musculus [6]): 839 mm**3
- Tumor volume (Mus musculus [7]): 82 mm**3
- Tumor volume (Mus musculus [8]): 493 mm**3
- inhibition (CCRF-CEM): 3%
- Tumor volume (Mus musculus [9]): 62 mm**3
- T/C (Mus musculus [10]): 23%
- pKi (Dihydrofolate reductase [11]): 11.28
- pIC50 (HL-60): 8.48
- Relative Vmax [12]: 0.27
- Tumor volume (Mus musculus [13]): 144 mm**3
- pIC50 (CCRF S-180): 8.03
- pKi (L1210 [14]): 5.98
- T/C (Mus musculus [15]): 43%
- T/C (Mus musculus [16]): 28%
- pIC50 (Dihydrofolate reductase [17]): 12.72
- T/C (Mus musculus [18]): 37%
- T/C (Mus musculus [19]): 48%
- Km (Homo sapiens): 82 µM
- Specific activity (pM hr-1 (mg of protein)-1) [20]: 0.18

Compound: Cc1c(CNc2ccc(C(=O)NC(CCC(=O)O)C(=O)O)c3ccccc23)cnc2nc(N)nc(N)c12 (stereo unspecified)
- pIC50 [21]: 4.16
- pIC50 (L1210 [2]): 8.41
- T/C (Mus musculus [22]): Toxic
- Tumor volume (Mus musculus [23]): 421 mm**3
- Tumor volume (Mus musculus [24]): 87 mm**3
- T/C (Mus musculus [25]): 7%
- Tumor volume (Mus musculus [26]): 42 mm**3
- T/C (Mus musculus [27]): 39%
- T/C (Mus musculus [28]): 51%
- T/C (Mus musculus [29]): 68%
- pKi (Dihydrofolate reductase [11]): 11.29
- pIC50 (HL-60): 9.13
- Relative Vmax [12]: 0.02
- Tumor volume (Mus musculus [30]): 1048 mm**3
- pIC50 (CCRF S-180): 8.42
- pKi (L1210 [14]): 5.88
- Tumor volume (Mus musculus [31]): 113 mm**3
- Tumor volume (Mus musculus [32]): Toxic
- T/C (Mus musculus [33]): 60%

Compound: Nc1nc(N)c2nc(CNc3ccc(C(=O)NC(CCC(=O)O)C(=O)O)c4ccccc34)cnc2n1 (stereo unspecified)
- pIC50 (L1210 [2]): 8.22
- inhibition (CCRF-CEM): 12%
- pKi (Dihydrofolate reductase [11]): 11.34
- pIC50 (HL-60): 8.34
- Relative Vmax [12]: 0.03
- pIC50 (CCRF S-180): 8.23
- pKi (L1210 [14]): 6.04
- Specific activity (pM hr-1 (mg of protein)-1) [20]: 0.41

Compound: CN(Cc1cnc2nc(N)nc(N)c2c1)c1ccc(C(=O)NC(CCC(=O)O)C(=O)O)c2ccccc12 (stereo unspecified)
- pIC50 (L1210 [2]): 8.64
- inhibition (CCRF-CEM): 23%
- pIC50 (HL-60): 8.82
- pIC50 (CCRF S-180): 8.72
- pKi (L1210 [14]): 6.11
